Read-outs that look alike come from different tables or passages of the source.

The test system of one assay is K562. The assay is described as follows: CCK8 antiproliferative assay, K562. Type of assay: cell-based, human. Particulars: read-out: Antiproliferative activity (IC50/μM) K562.
A further assay has as its system MV411. Kind of assay: CCK8 antiproliferative assay, MV411. The class given is cell-based, human. The note with it: read-out: Antiproliferative activity (IC50/μM) MV411; MV411, CCK8, 48 h, means ± SD, n = 3.
The test system of another assay is KU812. The assay is described as follows: CCK8 antiproliferative assay, KU812. The note with it: read-out: Antiproliferative activity (IC50/μM) KU812. The class given is cell-based, human.
A further assay concerns Kasumi-1. Kind of assay: CCK8 antiproliferative assay, Kasumi-1. The class given is cell-based, human. The note with it: read-out: Antiproliferative activity (IC50/μM) Kasumi-1; Kasumi-1, CCK8, 48 h, means ± SD, n = 3. Background: Formazan colour is commonly taken as a measure of viable cells.
The subject of another assay is CCRF-CEM. The assay is described as follows: CCK8 antiproliferative assay, CCRF-CEM. Type of assay: cell-based, human. The note with it: read-out: Antiproliferative activity (IC50/μM) CCRF-CEM, CCK8, 48 h, means ± SD, n = 3.
The next assay addresses HDAC1 (Homo sapiens, UniProt Q13547). The assay is described as follows: HDAC isoform inhibitory activity. The class given is biochemical.
In a further assay the target is HDAC2 (Homo sapiens, UniProt Q92769). Kind of assay: HDAC isoform inhibitory activity. The class given is biochemical.
The target of a further assay is HDAC3 (Homo sapiens, UniProt O15379). The assay is described as follows: HDAC isoform inhibitory activity. Type of assay: biochemical.
In another assay the target is T1, HDAC10 (Homo sapiens, UniProt Q969S8).
T1 sequence (Q969S8 1-669): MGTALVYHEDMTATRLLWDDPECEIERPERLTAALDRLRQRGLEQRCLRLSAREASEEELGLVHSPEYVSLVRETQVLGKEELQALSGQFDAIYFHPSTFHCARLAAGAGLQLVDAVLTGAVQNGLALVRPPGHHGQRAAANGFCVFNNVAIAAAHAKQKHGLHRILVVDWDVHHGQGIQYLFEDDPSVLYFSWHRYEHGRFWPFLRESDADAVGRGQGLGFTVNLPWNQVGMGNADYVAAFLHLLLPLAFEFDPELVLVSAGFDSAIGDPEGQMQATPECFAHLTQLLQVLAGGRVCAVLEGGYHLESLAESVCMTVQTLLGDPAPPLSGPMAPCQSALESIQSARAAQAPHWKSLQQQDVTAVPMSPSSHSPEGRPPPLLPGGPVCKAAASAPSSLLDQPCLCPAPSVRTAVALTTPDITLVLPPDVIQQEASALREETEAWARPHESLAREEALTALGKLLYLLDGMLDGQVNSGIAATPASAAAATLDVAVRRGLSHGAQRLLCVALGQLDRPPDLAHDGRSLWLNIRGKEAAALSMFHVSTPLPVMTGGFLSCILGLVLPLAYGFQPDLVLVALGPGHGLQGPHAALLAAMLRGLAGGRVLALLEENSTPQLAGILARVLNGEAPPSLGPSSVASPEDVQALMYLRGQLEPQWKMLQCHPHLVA
Kind of assay: HDAC isoform inhibitory activity. The class given is biochemical.

The subject of a further assay is MV411 cells. The assay is described as follows: Annexin V-FITC/PI apoptosis assay by flow cytometry. The class given is cell-based, human. The note with it: 48 hours. An outline of the steps:
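MV411 cells seeded at 5 × 10^5 per well and held 24 h at 37 °C, 5% CO2. Test compound was then added at 0, 0.25, 0.5 and 1.0 μM for a further 48 h. Cells were harvested, washed in annexin-binding buffer, stained with annexin V-FITC and PI for 15 min at 37 °C, and analysed by flow cytometry.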

A further assay relates to acetylated H3. Kind of assay: Western blotting of H3 and acetylated H3. Type of assay: cell-based, human. Particulars: MV411, 0.25, 0.5 and 1.0 μM, 48 hours. A general note: A western blot detects proteins with antibodies after separation by electrophoresis.
[1] abbreviates: K562, CCK8, 48 h, means ± SD, n = 3.
[2] abbreviates: KU812, CCK8, 48 h, means ± SD, n = 3.

Chain of HDAC2 (Q92769 whole entry, canonical isoform): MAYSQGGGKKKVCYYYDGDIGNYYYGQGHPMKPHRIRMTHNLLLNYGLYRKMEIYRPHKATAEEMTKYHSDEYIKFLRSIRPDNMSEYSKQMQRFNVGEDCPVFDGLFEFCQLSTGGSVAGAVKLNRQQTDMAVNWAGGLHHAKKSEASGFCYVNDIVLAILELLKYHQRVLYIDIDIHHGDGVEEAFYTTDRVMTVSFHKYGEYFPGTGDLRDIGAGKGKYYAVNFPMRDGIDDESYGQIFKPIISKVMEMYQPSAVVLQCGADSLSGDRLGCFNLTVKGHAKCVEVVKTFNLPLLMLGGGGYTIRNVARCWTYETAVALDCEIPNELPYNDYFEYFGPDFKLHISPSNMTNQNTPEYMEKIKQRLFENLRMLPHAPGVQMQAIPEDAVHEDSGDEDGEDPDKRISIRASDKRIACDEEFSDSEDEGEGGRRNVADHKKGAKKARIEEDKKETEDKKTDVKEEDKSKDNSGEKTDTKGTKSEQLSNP
Chain of HDAC3 (O15379 whole entry, canonical isoform): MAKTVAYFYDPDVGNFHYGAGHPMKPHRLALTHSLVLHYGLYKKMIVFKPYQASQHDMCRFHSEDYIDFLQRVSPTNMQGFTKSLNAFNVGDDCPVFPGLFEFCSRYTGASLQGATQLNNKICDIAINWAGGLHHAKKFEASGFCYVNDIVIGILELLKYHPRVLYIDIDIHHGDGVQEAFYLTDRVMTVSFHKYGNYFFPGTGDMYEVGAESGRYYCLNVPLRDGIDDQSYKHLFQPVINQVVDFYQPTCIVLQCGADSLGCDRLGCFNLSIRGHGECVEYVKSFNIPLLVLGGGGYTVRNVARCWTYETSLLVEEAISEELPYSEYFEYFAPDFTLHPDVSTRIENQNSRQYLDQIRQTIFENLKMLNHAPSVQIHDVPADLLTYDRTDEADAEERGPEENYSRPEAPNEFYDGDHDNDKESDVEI
Chain of HDAC3 (Q9Y618 395-489 partner limits assumed): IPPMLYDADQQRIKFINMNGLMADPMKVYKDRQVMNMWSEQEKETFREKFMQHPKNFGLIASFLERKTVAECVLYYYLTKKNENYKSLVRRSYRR
Chain of HDAC1 (Q13547 whole entry, canonical isoform): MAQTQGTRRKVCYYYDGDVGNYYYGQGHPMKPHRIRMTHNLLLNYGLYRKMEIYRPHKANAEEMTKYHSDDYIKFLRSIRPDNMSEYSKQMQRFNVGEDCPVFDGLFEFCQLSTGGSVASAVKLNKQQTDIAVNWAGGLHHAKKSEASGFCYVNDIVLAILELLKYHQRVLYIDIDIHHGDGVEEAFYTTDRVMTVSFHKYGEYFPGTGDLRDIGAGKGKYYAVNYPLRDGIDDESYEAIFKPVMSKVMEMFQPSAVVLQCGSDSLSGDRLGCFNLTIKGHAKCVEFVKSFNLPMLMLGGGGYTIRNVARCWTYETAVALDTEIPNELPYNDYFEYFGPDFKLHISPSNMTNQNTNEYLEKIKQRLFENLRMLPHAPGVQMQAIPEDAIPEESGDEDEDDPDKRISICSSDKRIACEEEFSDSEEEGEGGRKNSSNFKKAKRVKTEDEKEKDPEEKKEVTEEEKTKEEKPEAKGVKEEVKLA

With “4-(2-(4-(((3R,4R)-4-(3,4-Dimethoxybenzyl)-2-oxotetrahydrofuran-3-yl)methyl)-2-methoxyphenoxy)acetamido)-N-hydroxybenzamide [B6]”, the IC50 in the assay on K562 (setting [1]), with MV411, in the assay with KU812 (setting [2]), in the assay on Kasumi-1 and with CCRF-CEM was > 5 µM each time.
As to “4-(4-(((3R,4R)-4-(3,4-Dimethoxybenzyl)-2-oxotetrahydrofuran-3-yl)methyl)-2-methoxyphenoxy)-N-hydroxypentanamide [A1]”, the IC50 in the assay with K562 (setting [1]), with MV411, in the assay on KU812 (setting [2]), in the assay on Kasumi-1 and in the assay on CCRF-CEM was > 5 µM each time.
Regarding `COc1ccc(C[C@H]2COC(=O)[C@@H]2Cc2ccc(OCCCCC(=O)NO)c(OC)c2)cc1OC` [A2, 5-(4-(((3R,4R)-4-(3,4-Dimethoxybenzyl)-2-oxotetrahydrofuran-3-yl)methyl)-2-methoxyphenoxy)-N-hydroxypentanamide], the IC50 was > 5 µM with K562 (Homo sapiens, K562, 48 h) and > 5 µM in the assay with KU812 (Homo sapiens, KU812, 48 h).
Regarding `COc1ccc(C[C@H]2COC(=O)[C@@H]2Cc2ccc(OCCCCCC(=O)NO)c(OC)c2)cc1OC` [A3, 6-(4-(((3R,4R)-4-(3,4-Dimethoxybenzyl)-2-oxotetrahydrofuran-3-yl)methyl)-2-methoxyphenoxy)-N-hydroxyhexanamide], the IC50 in the assay on K562 (Homo sapiens, K562, 48 h) worked out at 2.12 ± 0.12 µM; in the assay on KU812 (Homo sapiens, KU812, 48 h), 3.88 ± 1.06 µM.
`COc1ccc(C[C@H]2COC(=O)[C@@H]2Cc2ccc(OCCCCCCC(=O)NO)c(OC)c2)cc1OC` [A4, 7-(4-(((3R,4R)-4-(3,4-Dimethoxybenzyl)-2-oxotetrahydrofuran-3-yl)methyl)-2-methoxyphenoxy)-N-hydroxyheptanamide]: the IC50 is 1.19 ± 0.25 µM in the assay with K562 (Homo sapiens, K562, 48 h) and 1.41 ± 0.75 µM in the assay on KU812 (Homo sapiens, KU812, 48 h).
For `COc1ccc(C[C@H]2COC(=O)[C@@H]2Cc2ccc(OCC(=O)N3CCC(C(=O)NO)CC3)c(OC)c2)cc1OC` [A8, 1-(2-(4-(((3R,4R)-4-(3,4-Dimethoxybenzyl)-2-oxotetrahydrofuran-3-yl)methyl)-2-methoxyphenoxy)acetyl)-N-hydroxypiperidine-4-carboxamide], the IC50 is > 5 µM with K562 (Homo sapiens, K562, 48 h) and > 5 µM in the assay with KU812 (Homo sapiens, KU812, 48 h).
Consider `COc1ccc(C[C@H]2COC(=O)[C@@H]2Cc2ccc(OCc3cn(CC(=O)NO)nn3)c(OC)c2)cc1OC` [A10, 2-(4-((4-(((3R,4R)-4-(3,4-Dimethoxybenzyl)-2-oxotetrahydrofuran-3-yl)methyl)-2-methoxyphenoxy)methyl)-1H-1,2,3-triazol-1-yl)-N-hydroxyacetamide], for which the IC50 in the assay on K562 (Homo sapiens, K562, 48 h) is > 5 µM; in the assay on KU812 (Homo sapiens, KU812, 48 h), > 5 µM.
With `COc1cc(C[C@H]2C(=O)OC[C@@H]2Cc2ccc(OC)c(OC)c2)ccc1O` [Arctigenin, reference compound], the IC50 in the assay with K562 (Homo sapiens, K562, 48 h) is 24.2 ± 3.12 µM; with MV411 it was 4.27 ± 1.68 µM; in the assay with KU812 (Homo sapiens, KU812, 48 h), > 30 µM.
As for `COc1ccc(C[C@H]2COC(=O)[C@@H]2Cc2ccc(OCC(=O)NCC(=O)Nc3ccccc3N)c(OC)c2)cc1OC` [B1, N-(2-Aminophenyl)-2-(2-(4-(((3R,4R)-4-(3,4-dimethoxybenzyl)-2-oxotetrahydrofuran-3-yl)methyl)-2-methoxyphenoxy)acetamido)acetamide], the IC50 with K562 (Homo sapiens, K562, 48 h) was > 5 µM; in the assay on KU812 (Homo sapiens, KU812, 48 h), > 5 µM.
Regarding `COc1ccc(C[C@H]2COC(=O)[C@@H]2Cc2ccc(OCC(=O)NCCC(=O)Nc3ccccc3N)c(OC)c2)cc1OC` [B2, N-(2-Aminophenyl)-3-(2-(4-(((3R,4R)-4-(3,4-dimethoxybenzyl)-2-oxotetrahydrofuran-3-yl)methyl)-2-methoxyphenoxy)acetamido)propanamide], the IC50 in the assay with K562 (Homo sapiens, K562, 48 h) was > 5 µM; in the assay on KU812 (Homo sapiens, KU812, 48 h) it was > 5 µM.
On to `COc1ccc(C[C@H]2COC(=O)[C@@H]2Cc2ccc(OCC(=O)NCCCCC(=O)Nc3ccccc3N)c(OC)c2)cc1OC` [B4, N-(2-Aminophenyl)-5-(2-(4-(((3R,4R)-4-(3,4-dimethoxybenzyl)-2-oxotetrahydrofuran-3-yl)methyl)-2-methoxyphenoxy)acetamido)pentanamide], for which the IC50 is > 5 µM with K562 (Homo sapiens, K562, 48 h) and > 5 µM with KU812 (Homo sapiens, KU812, 48 h).
As for `COc1ccc(C[C@H]2COC(=O)[C@@H]2Cc2ccc(OCC(=O)Nc3ccc(C(=O)Nc4ccccc4N)cc3)c(OC)c2)cc1OC` [B7, N-(2-Aminophenyl)-4-(2-(4-(((3R,4R)-4-(3,4-dimethoxybenzyl)-2-oxotetrahydrofuran-3-yl)methyl)-2-methoxyphenoxy)acetamido)benzamide], the IC50 in the assay with K562 (Homo sapiens, K562, 48 h) amounted to 1.96 ± 0.19 µM; in the assay on KU812 (Homo sapiens, KU812, 48 h), 2.09 ± 0.31 µM; against HDAC1 it was 0.261 µM; against HDAC2 it was 0.131 µM; against HDAC3, 0.299 µM; against HDAC10 it was 1.75 µM. Besides, the “overall proportion of apoptotic cells (Q1-UR + Q1-LR)” value worked out at 37.90% in the assay on MV411 cells (MV411, 0.5 μM); 77.00% in the assay with MV411 cells (MV411, 1.0 μM); 21.84% with MV411 cells (MV411, lowest concentration (printed 0.25 μM and 0.1 μM)). The “level of acetylated H3 (western blot)” value in the assay on acetylated H3 was “significantly increased the level of acetylated H3”.
Take `COc1ccc(C[C@H]2COC(=O)[C@@H]2Cc2ccc(OCc3cn(CC(=O)Nc4ccccc4N)nn3)c(OC)c2)cc1OC` [B8, N-(2-Aminophenyl)-2-(4-((4-(((3R,4R)-4-(3,4-dimethoxybenzyl)-2-oxotetrahydrofuran-3-yl)methyl)-2-methoxyphenoxy)methyl)-1H-1,2,3-triazol-1-yl)acetamide]: the IC50 in the assay with K562 (Homo sapiens, K562, 48 h) was > 5 µM; in the assay on KU812 (Homo sapiens, KU812, 48 h), > 5 µM.
As for `Nc1cc(F)ccc1NC(=O)c1ccc(CNC(=O)/C=C/c2cccnc2)cc1` [Tucidinostat, tucidinostat, reference compound], the IC50 in the assay on K562 (Homo sapiens, K562, 48 h) turned out to be 2.68 ± 0.65 µM; with KU812 (Homo sapiens, KU812, 48 h), 4.26 ± 0.48 µM.
For the molecule “N-(2-Aminophenyl)-5-(2-(4-(((3R,4R)-4-(3,4-dimethoxybenzyl)-2-oxotetrahydrofuran-3-yl)methyl)-2-methoxyphenoxy)acetamido)pentanamide [B5]”, the IC50 in the assay with K562 (setting [1]), with MV411, in the assay with KU812 (setting [2]), in the assay on Kasumi-1 and in the assay with CCRF-CEM was > 5 µM in each case.

The record behind these values is article PMC10951978 (RSC Advances, 2024).
